Assay results: ChEMBL document CHEMBL4689842, “EUbOPEN Chemogenomics Library wave 1” (2021)
Values joined by “and” are separate entries in the source; they are usually repeats but may differ in a detail not shown here. Identical values can stand only once.

Test system: HEK-293T
Test: Multiplex assay against HEK293T;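 as to Population Tubulin-Different-Phenotype (%): share of the cells with healthy nuclei that show this phenotype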
Format: toxicity, cell-based
Conditions: human
In short: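 Per cents of healthy-nucleus cells form the tubulin, mitochondrial-mass and membrane-permeability phenotype values. Live cells were stained at seeding with Hoechst33342, BioTracker Green Microtubule Cytoskeleton Dye, MitoTracker Red and Annexin V Alexa Fluor 680. After compound addition they were imaged on a CQ1 microscope at 37°C and 5% CO2, and CellPathfinder machine-learning gating split them into Hoechst high-intensity objects or normal cells, normal cells into healthy, pyknosed or fragmented nuclei, and pyknosed cells into mitotic or apoptotic.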

[1] = 12 h, 1 µM, compound concentration 1 uM, replicate 1
[2] = 12 h, 1 µM, compound concentration 1 uM, replicate 2
[3] = 12 h, 10 µM, compound concentration 10 uM, replicate 1
[4] = 12 h, 10 µM, compound concentration 10 uM, replicate 2
[5] = 24 h, 1 µM, compound concentration 1 uM, replicate 1
[6] = 24 h, 1 µM, compound concentration 1 uM, replicate 2
[7] = 24 h, 10 µM, compound concentration 10 uM, replicate 1
[8] = 24 h, 10 µM, compound concentration 10 uM, replicate 2
[9] = 48 h, 1 µM, compound concentration 1 uM, replicate 1
[10] = 48 h, 1 µM, compound concentration 1 uM, replicate 2
[11] = 48 h, 10 µM, compound concentration 10 uM, replicate 1
[12] = 48 h, 10 µM, compound concentration 10 uM, replicate 2

## Nc1c(C(=O)NCc2ccc(C(=O)NCCCC3CCCCC3)cc2)cnn1-c1ccccc1 [SR-318]
[1]
  Population Apoptotic (%): 38% and 53% and 33%
  Population Fragmented Nuclei (%): 11% and 10%
  Population Healthy Nuclei (%): 45% and 28% and 41%
  Population Hoechst High Intensity Objects (%): 13% and 14% and 11%
  Population Membrane Permeable-Phenotype (%): 1%
  Population Mitochondria Different-Phenotype (%): 68% and 75% and 77%
  Population Mitotic Cells (%): 61% and 46% and 66%
  Population Normal (%): 86% and 85% and 88%
  Population Pyknosed Nuclei (%): 45% and 60% and 48%
  Population Tubulin-Different-Phenotype (%): 37% and 47% and 50%
  Total Cell Count: 564 and 341 and 583
[2]
  Population Apoptotic (%): 8% and 14% and 10%
  Population Fragmented Nuclei (%): 9% and 6%
  Population Healthy Nuclei (%): 39% and 42% and 51%
  Population Hoechst High Intensity Objects (%): 4% and 5% and 2%
  Population Membrane Permeable-Phenotype (%): 8% and 6% and 4%
  Population Mitochondria Different-Phenotype (%): 22% and 14% and 17%
  Population Mitotic Cells (%): 91% and 85% and 89%
  Population Normal (%): 95% and 94% and 97%
  Population Pyknosed Nuclei (%): 51% and 47% and 41%
  Population Tubulin-Different-Phenotype (%): 18% and 20% and 15%
  Total Cell Count: 208 and 203 and 249
[3]
  Population Apoptotic (%): 43% and 67% and 60%
  Population Fragmented Nuclei (%): 13% and 17% and 12%
  Population Healthy Nuclei (%): 21% and 14% and 18%
  Population Hoechst High Intensity Objects (%): 16% and 13% and 15%
  Population Membrane Permeable-Phenotype (%): 5% and 2% and 1%
  Population Mitochondria Different-Phenotype (%): 97% and 100% and 94%
  Population Mitotic Cells (%): 56% and 32% and 39%
  Population Normal (%): 83% and 86% and 84%
  Population Pyknosed Nuclei (%): 64% and 68%
  Population Tubulin-Different-Phenotype (%): 90% and 89% and 92%
  Total Cell Count: 492 and 305 and 342
[4]
  Population Apoptotic (%): 42% and 40% and 53%
  Population Fragmented Nuclei (%): 2% and 5%
  Population Healthy Nuclei (%): 31% and 23%
  Population Hoechst High Intensity Objects (%): 6% and 3%
  Population Membrane Permeable-Phenotype (%): 7% and 4%
  Population Mitochondria Different-Phenotype (%): 82% and 78% and 79%
  Population Mitotic Cells (%): 57% and 59% and 46%
  Population Normal (%): 93% and 96%
  Population Pyknosed Nuclei (%): 66% and 62% and 70%
  Population Tubulin-Different-Phenotype (%): 78% and 84%
  Total Cell Count: 272 and 248 and 191
[5]
  Population Apoptotic (%): 42% and 41% and 52%
  Population Fragmented Nuclei (%): 12% and 10% and 16%
  Population Healthy Nuclei (%): 40% and 46% and 27%
  Population Hoechst High Intensity Objects (%): 15% and 12%
  Population Membrane Permeable-Phenotype (%): 3% and 1% and 5%
  Population Mitochondria Different-Phenotype (%): 71% and 56% and 69%
  Population Mitotic Cells (%): 57% and 58% and 47%
  Population Normal (%): 84% and 87%
  Population Pyknosed Nuclei (%): 46% and 43% and 55%
  Population Tubulin-Different-Phenotype (%): 48% and 34% and 54%
  Total Cell Count: 634 and 591 and 363
[6]
  Population Apoptotic (%): 11% and 13% and 5%
  Population Fragmented Nuclei (%): 5% and 9% and 6%
  Population Healthy Nuclei (%): 64% and 62% and 70%
  Population Hoechst High Intensity Objects (%): 2%
  Population Membrane Permeable-Phenotype (%): 7%
  Population Mitochondria Different-Phenotype (%): 14% and 23% and 18%
  Population Mitotic Cells (%): 88% and 86% and 94%
  Population Normal (%): 97%
  Population Pyknosed Nuclei (%): 30% and 27% and 22%
  Population Tubulin-Different-Phenotype (%): 22% and 26% and 15%
  Total Cell Count: 245 and 241 and 330
[7]
  Population Apoptotic (%): 50% and 60% and 64%
  Population Fragmented Nuclei (%): 18% and 20%
  Population Healthy Nuclei (%): 22% and 16% and 17%
  Population Hoechst High Intensity Objects (%): 19% and 15% and 14%
  Population Membrane Permeable-Phenotype (%): 0%
  Population Mitochondria Different-Phenotype (%): 98% and 97% and 96%
  Population Mitotic Cells (%): 49% and 39% and 35%
  Population Normal (%): 80% and 84% and 85%
  Population Pyknosed Nuclei (%): 58% and 63% and 61%
  Population Tubulin-Different-Phenotype (%): 94% and 86% and 90%
  Total Cell Count: 489 and 314 and 331
[8]
  Population Apoptotic (%): 61% and 57% and 59%
  Population Fragmented Nuclei (%): 6% and 3%
  Population Healthy Nuclei (%): 42% and 47% and 50%
  Population Hoechst High Intensity Objects (%): 4% and 5%
  Population Membrane Permeable-Phenotype (%): 3% and 1% and 2%
  Population Mitochondria Different-Phenotype (%): 90% and 89% and 87%
  Population Mitotic Cells (%): 38% and 42% and 40%
  Population Normal (%): 95% and 94%
  Population Pyknosed Nuclei (%): 50% and 49% and 46%
  Population Tubulin-Different-Phenotype (%): 93%
  Total Cell Count: 222 and 291 and 281
[9]
  Population Apoptotic (%): 50% and 32% and 31%
  Population Fragmented Nuclei (%): 17% and 13% and 15%
  Population Healthy Nuclei (%): 35% and 64% and 52%
  Population Hoechst High Intensity Objects (%): 15% and 9% and 12%
  Population Membrane Permeable-Phenotype (%): 0%
  Population Mitochondria Different-Phenotype (%): 46% and 27% and 47%
  Population Mitotic Cells (%): 50% and 67% and 68%
  Population Normal (%): 84% and 90% and 87%
  Population Pyknosed Nuclei (%): 46% and 21% and 32%
  Population Tubulin-Different-Phenotype (%): 28% and 25% and 40%
  Total Cell Count: 384 and 851 and 794
[10]
  Population Apoptotic (%): 20% and 10% and 15%
  Population Fragmented Nuclei (%): 7% and 9% and 3%
  Population Healthy Nuclei (%): 82% and 81%
  Population Hoechst High Intensity Objects (%): 4%
  Population Membrane Permeable-Phenotype (%): 3% and 1%
  Population Mitochondria Different-Phenotype (%): 9% and 7% and 13%
  Population Mitotic Cells (%): 79% and 89% and 84%
  Population Normal (%): 95%
  Population Pyknosed Nuclei (%): 10% and 9% and 15%
  Population Tubulin-Different-Phenotype (%): 24% and 17% and 22%
  Total Cell Count: 386 and 610 and 321
[11]
  Population Apoptotic (%): 68% and 72% and 52%
  Population Fragmented Nuclei (%): 28% and 25%
  Population Healthy Nuclei (%): 22% and 19% and 26%
  Population Hoechst High Intensity Objects (%): 13% and 18% and 16%
  Population Membrane Permeable-Phenotype (%): 0%
  Population Mitochondria Different-Phenotype (%): 98% and 96% and 95%
  Population Mitotic Cells (%): 31% and 27% and 47%
  Population Normal (%): 86% and 81% and 84%
  Population Pyknosed Nuclei (%): 48% and 55%
  Population Tubulin-Different-Phenotype (%): 98% and 94% and 82%
  Total Cell Count: 329 and 319 and 500
[12]
  Population Apoptotic (%): 66%
  Population Fragmented Nuclei (%): 5% and 7% and 8%
  Population Healthy Nuclei (%): 69% and 65% and 61%
  Population Hoechst High Intensity Objects (%): 3% and 6%
  Population Membrane Permeable-Phenotype (%): 2% and 1%
  Population Mitochondria Different-Phenotype (%): 85% and 90% and 93%
  Population Mitotic Cells (%): 33%
  Population Normal (%): 96% and 93%
  Population Pyknosed Nuclei (%): 25% and 26% and 30%
  Population Tubulin-Different-Phenotype (%): 95%
  Total Cell Count: 373 and 318 and 253
